Results: ChEMBL document CHEMBL3621189, “Identification of non-peptidic cysteine reactive fragments as inhibitors of cysteine protease rhodesain” (Bioorg Med Chem Lett, 2015)
Calls of active or inactive are those of the source. The calls are words filed in the database; no cut-off is given here.

Tests used:
[1] = target: Rhodesain (Trypanosoma brucei rhodesiense) (UniProt Q95PM0); test: Time-dependent inhibition of Trypanosoma brucei rhodesiense Rhodesain expressed in Pichia pastoris using Z-Phe-Arg-AMC as substrate assessed as ratio of Kinact to Ki preincubated for 30 mins followed by substrate addition measured for 7 mins by fluorescence assay
[2] = tested on: Trypanosoma brucei brucei; test: Antitrypanosomal activity against Trypanosoma brucei brucei 427 assessed as growth inhibition after 24 hrs by Alamar Blue assay; type: functional, organism-based; details: Trypanosoma brucei, 427, 24 h
HepG2 = test: Cytotoxicity against human HepG2 cells after 72 hrs by MTT assay; type: cell-based; details: HepG2, 72 h
[3] = target: Rhodesain (Trypanosoma brucei rhodesiense) (UniProt Q95PM0); test: Inhibition of Trypanosoma brucei rhodesiense Rhodesain expressed in Pichia pastoris using Z-Phe-Arg-AMC as substrate at 10 uM preincubated for 30 mins followed by substrate addition by fluorescence assay relative to control
How it was run: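 Single-concentration enzymatic screen of a 200-member cysteine-reactive electrophilic fragment library at 10 μM against rhodesain, scored as percent inhibition. Actives were retested at 10 μM in a confirmatory enzymatic assay.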

Sequence of Rhodesain (Trypanosoma brucei rhodesiense) (Q95PM0 1-450): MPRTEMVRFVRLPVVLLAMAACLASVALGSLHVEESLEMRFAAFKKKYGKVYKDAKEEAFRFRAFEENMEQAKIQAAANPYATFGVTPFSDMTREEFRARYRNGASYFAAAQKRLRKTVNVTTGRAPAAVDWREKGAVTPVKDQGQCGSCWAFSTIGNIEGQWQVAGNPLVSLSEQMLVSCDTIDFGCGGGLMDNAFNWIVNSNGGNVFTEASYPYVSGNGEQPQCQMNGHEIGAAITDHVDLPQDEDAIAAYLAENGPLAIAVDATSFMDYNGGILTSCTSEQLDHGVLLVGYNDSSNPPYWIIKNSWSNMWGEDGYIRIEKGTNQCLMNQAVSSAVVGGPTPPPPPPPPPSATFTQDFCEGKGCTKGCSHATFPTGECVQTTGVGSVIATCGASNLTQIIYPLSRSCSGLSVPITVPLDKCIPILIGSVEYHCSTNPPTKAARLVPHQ

| Ratio [1] | IC50 [2] | inhibition [3] | inhibition [1] | SMILES | IC50 (HepG2) |
| --- | --- | --- | --- | --- | --- |
| 13.2 M⁻¹ s⁻¹ | 43.4 µM |  |  | COC(=O)/C=C/CNC(=O)c1cc(-c2ccc(C)cc2)on1 | > 150 µM |
|  | > 50 µM | < 40% | inactive | CC(C)CC(=O)N1CCC(C(=O)NC/C=C/S(C)(=O)=O)CC1 | > 150 µM |
|  | > 50 µM | < 40% | inactive | COC(=O)/C=C/CNC(=O)C1CCN(C(=O)CC(C)C)CC1 | > 150 µM |
| 18.3 M⁻¹ s⁻¹ | 30.3 µM |  |  | COC(=O)/C=C/CNC(=O)c1sc(-c2ccccc2F)nc1C | > 150 µM |
| 3.47 M⁻¹ s⁻¹ | 30.2 µM | < 40% |  | Cc1nc(-c2ccccc2F)sc1C(=O)NC/C=C/S(C)(=O)=O | 69 µM |
|  | 29.5 µM | < 40% | inactive | Cc1ccc(-c2cc(C(=O)NC/C=C/S(C)(=O)=O)no2)cc1 | 76 µM |
